Five molecules from ChEMBL document CHEMBL2390926, “Identification of novel FLT3 kinase inhibitors” (Eur J Med Chem, 2013) can be followed below.

Each structure is given as a SMILES string. pEC50: −log10 of the molar value. Active and inactive are the calls of the source. The rule behind the calls is not given here.

Experiment [1] concerns the target Proto-oncogene tyrosine-protein kinase Src (Homo sapiens) (UniProt P12931). Kind of experiment: Inhibition of SRC (unknown origin) transfected in mouse Ba/F3 cells at 1 uM after 24 hrs. Format: cell-based. The conditions noted are these: BaF3.
The target of experiment [2] is Proto-oncogene tyrosine-protein kinase ROS (Homo sapiens) (UniProt P08922). Kind of experiment: Inhibition of ROS1 (unknown origin) transfected in mouse Ba/F3 cells at 1 uM after 24 hrs. Format: cell-based. The conditions noted are these: BaF3.
Chain of Proto-oncogene tyrosine-protein kinase ROS (Homo sapiens) (P08922 whole entry): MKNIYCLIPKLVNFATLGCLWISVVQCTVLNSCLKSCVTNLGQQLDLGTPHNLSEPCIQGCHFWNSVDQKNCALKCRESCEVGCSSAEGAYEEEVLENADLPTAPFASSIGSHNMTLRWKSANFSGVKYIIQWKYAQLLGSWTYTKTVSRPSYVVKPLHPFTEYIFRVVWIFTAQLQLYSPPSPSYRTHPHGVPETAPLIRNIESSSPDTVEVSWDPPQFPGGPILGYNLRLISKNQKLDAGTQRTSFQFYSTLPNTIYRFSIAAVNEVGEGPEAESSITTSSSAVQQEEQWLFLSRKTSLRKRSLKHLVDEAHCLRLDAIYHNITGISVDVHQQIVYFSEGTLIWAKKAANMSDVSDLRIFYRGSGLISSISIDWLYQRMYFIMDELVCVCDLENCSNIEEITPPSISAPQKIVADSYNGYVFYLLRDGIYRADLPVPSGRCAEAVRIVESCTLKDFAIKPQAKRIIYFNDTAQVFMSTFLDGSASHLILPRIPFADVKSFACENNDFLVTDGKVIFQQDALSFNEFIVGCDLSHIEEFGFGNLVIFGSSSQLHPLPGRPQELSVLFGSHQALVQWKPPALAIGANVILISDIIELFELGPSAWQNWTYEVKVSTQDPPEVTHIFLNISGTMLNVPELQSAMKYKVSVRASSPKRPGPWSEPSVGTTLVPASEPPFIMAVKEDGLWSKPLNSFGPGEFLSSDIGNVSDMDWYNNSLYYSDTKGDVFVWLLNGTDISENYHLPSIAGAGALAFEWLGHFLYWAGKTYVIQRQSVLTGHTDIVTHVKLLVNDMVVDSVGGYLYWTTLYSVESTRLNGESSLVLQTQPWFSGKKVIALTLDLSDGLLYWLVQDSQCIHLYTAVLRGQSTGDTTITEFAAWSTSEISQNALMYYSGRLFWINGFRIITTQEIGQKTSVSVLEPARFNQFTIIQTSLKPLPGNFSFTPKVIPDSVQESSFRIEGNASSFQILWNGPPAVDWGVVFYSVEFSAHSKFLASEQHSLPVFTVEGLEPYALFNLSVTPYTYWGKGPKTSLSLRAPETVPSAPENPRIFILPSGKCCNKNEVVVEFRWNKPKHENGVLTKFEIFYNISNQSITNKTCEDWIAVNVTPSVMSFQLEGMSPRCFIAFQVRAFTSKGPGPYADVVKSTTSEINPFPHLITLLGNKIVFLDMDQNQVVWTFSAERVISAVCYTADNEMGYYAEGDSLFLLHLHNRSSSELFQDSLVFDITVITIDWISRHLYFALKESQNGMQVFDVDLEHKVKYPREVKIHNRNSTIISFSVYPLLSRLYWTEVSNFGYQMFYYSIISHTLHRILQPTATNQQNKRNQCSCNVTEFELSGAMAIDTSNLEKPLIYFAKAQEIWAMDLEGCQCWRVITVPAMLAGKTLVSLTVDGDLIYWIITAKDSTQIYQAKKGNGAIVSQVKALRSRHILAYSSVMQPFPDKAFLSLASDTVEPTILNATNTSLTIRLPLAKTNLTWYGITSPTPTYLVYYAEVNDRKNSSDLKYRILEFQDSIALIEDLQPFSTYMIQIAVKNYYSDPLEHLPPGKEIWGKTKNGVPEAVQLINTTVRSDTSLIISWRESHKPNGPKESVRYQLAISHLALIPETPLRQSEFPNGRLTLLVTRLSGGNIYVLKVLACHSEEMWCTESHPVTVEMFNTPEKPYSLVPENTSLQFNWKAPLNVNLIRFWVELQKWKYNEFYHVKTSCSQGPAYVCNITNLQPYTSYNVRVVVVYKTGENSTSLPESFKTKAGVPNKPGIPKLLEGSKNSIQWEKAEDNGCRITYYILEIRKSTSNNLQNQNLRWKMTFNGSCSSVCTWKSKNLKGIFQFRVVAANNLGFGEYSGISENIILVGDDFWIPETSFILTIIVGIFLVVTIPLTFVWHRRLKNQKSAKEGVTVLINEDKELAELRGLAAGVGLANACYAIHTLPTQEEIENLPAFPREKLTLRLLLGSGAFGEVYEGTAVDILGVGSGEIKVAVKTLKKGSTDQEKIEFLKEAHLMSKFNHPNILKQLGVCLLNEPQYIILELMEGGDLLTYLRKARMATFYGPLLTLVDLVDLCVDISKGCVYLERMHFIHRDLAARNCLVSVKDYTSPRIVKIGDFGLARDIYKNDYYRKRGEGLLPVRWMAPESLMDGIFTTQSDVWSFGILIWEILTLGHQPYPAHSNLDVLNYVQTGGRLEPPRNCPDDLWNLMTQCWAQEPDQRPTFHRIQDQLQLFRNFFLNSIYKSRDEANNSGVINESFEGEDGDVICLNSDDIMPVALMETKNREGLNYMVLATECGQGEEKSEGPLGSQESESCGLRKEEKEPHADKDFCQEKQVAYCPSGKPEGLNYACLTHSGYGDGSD
Experiment [3] deals with T1, Tyrosine-protein kinase Mer (Homo sapiens) (UniProt Q12866).
T1 sequence (whole entry): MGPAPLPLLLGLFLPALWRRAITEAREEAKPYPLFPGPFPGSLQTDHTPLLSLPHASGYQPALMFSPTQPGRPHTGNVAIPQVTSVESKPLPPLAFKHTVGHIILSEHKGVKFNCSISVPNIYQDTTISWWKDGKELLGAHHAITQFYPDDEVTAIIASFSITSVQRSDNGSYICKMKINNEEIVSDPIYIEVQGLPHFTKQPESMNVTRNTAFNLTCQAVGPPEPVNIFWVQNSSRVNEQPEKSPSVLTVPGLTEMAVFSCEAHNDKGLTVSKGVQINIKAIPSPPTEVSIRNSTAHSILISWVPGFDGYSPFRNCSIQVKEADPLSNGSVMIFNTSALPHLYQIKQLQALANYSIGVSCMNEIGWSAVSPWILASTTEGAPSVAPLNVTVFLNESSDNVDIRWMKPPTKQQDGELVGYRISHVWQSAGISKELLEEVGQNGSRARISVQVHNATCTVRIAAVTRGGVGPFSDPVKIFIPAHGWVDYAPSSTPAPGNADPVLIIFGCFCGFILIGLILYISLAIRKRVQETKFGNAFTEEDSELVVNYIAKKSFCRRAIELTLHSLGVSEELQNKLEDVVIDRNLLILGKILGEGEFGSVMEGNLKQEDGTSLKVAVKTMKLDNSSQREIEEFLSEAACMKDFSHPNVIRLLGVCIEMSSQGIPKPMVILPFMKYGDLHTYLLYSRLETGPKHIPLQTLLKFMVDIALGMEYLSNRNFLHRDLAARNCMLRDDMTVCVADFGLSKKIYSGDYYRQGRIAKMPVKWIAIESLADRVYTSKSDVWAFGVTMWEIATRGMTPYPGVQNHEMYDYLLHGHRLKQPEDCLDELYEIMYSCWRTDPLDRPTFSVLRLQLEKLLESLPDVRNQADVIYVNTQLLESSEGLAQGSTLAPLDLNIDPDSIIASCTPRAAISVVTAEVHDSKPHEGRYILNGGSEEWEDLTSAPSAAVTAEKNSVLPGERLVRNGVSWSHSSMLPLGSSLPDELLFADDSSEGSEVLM
Kind of experiment: Inhibition of MERTK (unknown origin) transfected in mouse Ba/F3 cells at 1 uM after 24 hrs. The conditions noted are these: BaF3. In kind it is cell-based.

The target in experiment [4] is T2, Megakaryocyte-associated tyrosine-protein kinase (Homo sapiens) (UniProt P42679).
T2 sequence (whole entry): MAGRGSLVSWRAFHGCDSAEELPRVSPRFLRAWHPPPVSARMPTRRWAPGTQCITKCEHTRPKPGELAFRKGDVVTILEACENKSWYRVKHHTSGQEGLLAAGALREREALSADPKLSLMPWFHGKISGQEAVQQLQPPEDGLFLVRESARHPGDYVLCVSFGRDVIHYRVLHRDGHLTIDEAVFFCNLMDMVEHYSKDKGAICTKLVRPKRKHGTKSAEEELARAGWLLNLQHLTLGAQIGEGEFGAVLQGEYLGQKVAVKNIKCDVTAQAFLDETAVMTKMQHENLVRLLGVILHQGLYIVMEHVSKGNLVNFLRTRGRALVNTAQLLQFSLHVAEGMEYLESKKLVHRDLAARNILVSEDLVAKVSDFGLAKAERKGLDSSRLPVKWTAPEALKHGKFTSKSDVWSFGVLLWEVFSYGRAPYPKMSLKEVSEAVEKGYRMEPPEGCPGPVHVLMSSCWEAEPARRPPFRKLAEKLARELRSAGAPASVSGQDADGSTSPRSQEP
Kind of experiment: Inhibition of MATK1 (unknown origin) transfected in mouse Ba/F3 cells at 1 uM after 24 hrs. The note with it: BaF3. In kind it is cell-based.

In experiment [5] the target is Tyrosine-protein kinase HCK (Homo sapiens) (UniProt P08631). Kind of experiment: Inhibition of HCK (unknown origin) transfected in mouse Ba/F3 cells at 1 uM after 24 hrs. Format: cell-based. The note with it: BaF3. Summed up: (§1)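 Kinase specificity panel: each Ba/F3 line transformed with one of 24 tyrosine kinases depends on that kinase to grow. Cells were given compound at 1 or 5 µM for 24 h, with DMSO as comparator. Percentage growth was read by ATP-lite luminescence and reported as mean ± SEM.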
Chain of Tyrosine-protein kinase HCK (Homo sapiens) (P08631 2-526 limits assumed): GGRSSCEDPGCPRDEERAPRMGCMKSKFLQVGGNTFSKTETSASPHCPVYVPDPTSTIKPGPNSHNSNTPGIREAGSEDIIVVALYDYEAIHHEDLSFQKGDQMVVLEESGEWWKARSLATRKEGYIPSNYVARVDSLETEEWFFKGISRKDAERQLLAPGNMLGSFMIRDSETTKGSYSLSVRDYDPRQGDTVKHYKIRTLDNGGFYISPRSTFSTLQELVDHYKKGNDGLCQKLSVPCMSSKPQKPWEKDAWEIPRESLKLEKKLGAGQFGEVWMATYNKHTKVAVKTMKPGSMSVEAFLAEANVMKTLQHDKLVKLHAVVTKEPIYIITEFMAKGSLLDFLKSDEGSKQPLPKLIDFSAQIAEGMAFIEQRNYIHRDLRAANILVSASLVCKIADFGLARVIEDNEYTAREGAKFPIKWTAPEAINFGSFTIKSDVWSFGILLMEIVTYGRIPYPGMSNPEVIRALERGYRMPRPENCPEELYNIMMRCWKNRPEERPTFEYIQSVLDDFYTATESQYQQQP

For experiment [6], the target named is Tyrosine-protein kinase Fyn (Homo sapiens) (UniProt P06241). Kind of experiment: Inhibition of FYN (unknown origin) transfected in mouse Ba/F3 cells at 1 uM after 24 hrs. Format: cell-based. The conditions noted are these: BaF3. Summed up: as §1
For experiment [7], the target named is Ephrin type-A receptor 7 (Homo sapiens) (UniProt Q15375). Kind of experiment: Inhibition of EPHA7 (unknown origin) transfected in mouse Ba/F3 cells at 1 uM after 24 hrs. Format: cell-based. The note with it: BaF3. Summed up: as §1
Chain of Ephrin type-A receptor 7 (Homo sapiens) (Q15375 28-998 limits assumed): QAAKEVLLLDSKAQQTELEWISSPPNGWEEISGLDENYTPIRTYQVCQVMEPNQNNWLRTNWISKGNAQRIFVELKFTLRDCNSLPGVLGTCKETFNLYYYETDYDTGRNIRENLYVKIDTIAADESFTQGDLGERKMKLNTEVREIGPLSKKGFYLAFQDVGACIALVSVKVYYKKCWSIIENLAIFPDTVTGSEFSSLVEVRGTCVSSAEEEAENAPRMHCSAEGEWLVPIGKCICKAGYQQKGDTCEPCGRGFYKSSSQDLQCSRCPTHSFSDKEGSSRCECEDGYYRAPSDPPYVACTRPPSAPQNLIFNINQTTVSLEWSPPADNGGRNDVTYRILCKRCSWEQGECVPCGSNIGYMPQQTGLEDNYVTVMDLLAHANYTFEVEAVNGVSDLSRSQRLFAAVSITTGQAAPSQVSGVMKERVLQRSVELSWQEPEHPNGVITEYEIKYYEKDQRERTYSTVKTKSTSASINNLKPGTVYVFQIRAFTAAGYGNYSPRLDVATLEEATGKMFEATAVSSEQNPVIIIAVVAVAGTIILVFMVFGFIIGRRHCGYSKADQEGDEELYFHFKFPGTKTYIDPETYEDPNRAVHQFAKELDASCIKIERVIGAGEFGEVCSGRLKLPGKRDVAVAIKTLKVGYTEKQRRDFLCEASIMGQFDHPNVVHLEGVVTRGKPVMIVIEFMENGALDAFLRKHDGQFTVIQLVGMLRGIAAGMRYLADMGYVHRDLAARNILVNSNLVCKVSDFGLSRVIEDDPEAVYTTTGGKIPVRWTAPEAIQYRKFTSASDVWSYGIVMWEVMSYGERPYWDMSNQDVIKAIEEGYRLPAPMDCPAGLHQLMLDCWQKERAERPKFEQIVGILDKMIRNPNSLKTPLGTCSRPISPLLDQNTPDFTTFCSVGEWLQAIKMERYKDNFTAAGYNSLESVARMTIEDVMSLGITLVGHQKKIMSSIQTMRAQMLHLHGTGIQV
In experiment [8] the target is Epidermal growth factor receptor (Homo sapiens) (UniProt P00533). Kind of experiment: Inhibition of EGFR (unknown origin) transfected in mouse Ba/F3 cells at 1 uM after 24 hrs. Format: cell-based. The note with it: BaF3. Summed up: as §1
Chain of Epidermal growth factor receptor (Homo sapiens) (P00533 whole entry): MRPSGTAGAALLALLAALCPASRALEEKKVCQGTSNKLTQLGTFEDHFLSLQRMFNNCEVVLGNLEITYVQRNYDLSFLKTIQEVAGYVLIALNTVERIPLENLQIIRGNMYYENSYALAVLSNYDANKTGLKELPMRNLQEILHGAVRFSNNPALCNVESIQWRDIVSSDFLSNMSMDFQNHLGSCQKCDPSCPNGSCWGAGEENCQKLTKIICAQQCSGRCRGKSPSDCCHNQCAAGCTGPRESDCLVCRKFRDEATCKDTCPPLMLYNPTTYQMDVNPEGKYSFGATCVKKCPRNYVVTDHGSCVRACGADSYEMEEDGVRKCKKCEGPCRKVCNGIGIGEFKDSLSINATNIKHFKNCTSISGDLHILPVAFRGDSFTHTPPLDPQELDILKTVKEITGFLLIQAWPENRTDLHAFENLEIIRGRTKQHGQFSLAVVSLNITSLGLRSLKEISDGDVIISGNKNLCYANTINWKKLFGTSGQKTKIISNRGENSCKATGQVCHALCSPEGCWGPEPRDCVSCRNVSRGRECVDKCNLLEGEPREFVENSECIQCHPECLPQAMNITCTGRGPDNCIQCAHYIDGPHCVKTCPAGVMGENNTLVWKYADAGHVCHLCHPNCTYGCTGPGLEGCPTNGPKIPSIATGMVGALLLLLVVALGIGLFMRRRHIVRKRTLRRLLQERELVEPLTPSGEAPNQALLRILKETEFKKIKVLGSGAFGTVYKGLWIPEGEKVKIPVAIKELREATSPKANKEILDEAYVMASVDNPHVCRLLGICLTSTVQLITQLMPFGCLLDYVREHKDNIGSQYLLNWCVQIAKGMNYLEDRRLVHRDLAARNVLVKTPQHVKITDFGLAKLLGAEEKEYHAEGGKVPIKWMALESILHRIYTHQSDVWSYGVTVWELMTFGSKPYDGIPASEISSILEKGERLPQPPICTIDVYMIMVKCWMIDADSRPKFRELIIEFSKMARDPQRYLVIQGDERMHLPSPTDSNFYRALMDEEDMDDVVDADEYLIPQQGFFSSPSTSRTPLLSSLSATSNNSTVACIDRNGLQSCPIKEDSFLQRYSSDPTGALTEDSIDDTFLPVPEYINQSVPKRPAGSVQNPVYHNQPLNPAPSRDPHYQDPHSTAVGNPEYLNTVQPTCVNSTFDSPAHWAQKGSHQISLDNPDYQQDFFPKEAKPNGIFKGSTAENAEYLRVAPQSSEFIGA
The target in experiment [9] is Tyrosine-protein kinase receptor UFO (Homo sapiens) (UniProt P30530). Kind of experiment: Inhibition of AXL (unknown origin) transfected in mouse Ba/F3 cells at 1 uM after 24 hrs. Format: cell-based. The conditions noted are these: BaF3. Summed up:
as §1

Experiment [10] deals with Tyrosine-protein kinase ABL2 (Homo sapiens) (UniProt P42684). Kind of experiment: Inhibition of ABL2 (unknown origin) transfected in mouse Ba/F3 cells at 1 uM after 24 hrs. The note with it: BaF3. In kind it is cell-based. Summed up: as §1
Experiment [11] concerns MOLM-13. Kind of experiment: Cytotoxicity against human MOLM13 cells after 72 hrs by plate reader analysis. In kind it is functional, cell-based. The note with it: MOLM-13, 72 h.

In general, pEC50 refers to −log10 of the EC50, conventionally taken in molar units. Low values mean a high EC50, high ones a low EC50. For `Cc1cccc(C(=O)Nc2cc(-c3ccc(F)cc3)n[nH]2)c1`, the inhibition result in [1], in [2], in [3], in [4], in [5] and in experiment [6] was “inactive” throughout. Further, the inhibition result in experiment [7], in experiment [8], in experiment [9] and in experiment [10] was “inactive” each time. In experiment [11], this molecule gave a pEC50 of 6.20.

For the molecule `Cc1ccc(-c2cc(NC(=O)c3ccc(F)cc3)[nH]n2)cc1`, the inhibition result in [1], in [2], in experiment [3], in [4], in experiment [5] and in experiment [6] was “inactive” in each case. The inhibition result in experiment [7], in [8], in [9] and in [10] was “inactive” in each case. The molecule further gave a pEC50 in experiment [11] of 6.21.

On to `Cc1ccc(-n2cnc3cc(Nc4nnc(C)c5ccccc45)ccc32)cc1`, for which, in experiment [11], the pEC50 is 6.48.

`Fc1ccc(-c2n[nH]cc2-c2ccncc2)cc1Cl` gave a pEC50 in experiment [11] of 6.59.

For `COc1ccc(C(=O)Nc2cc(-c3ccccc3)[nH]n2)cc1`, the inhibition entry in experiment [1], in experiment [2], in experiment [3], in [4], in [5] and in experiment [6] was “inactive” each time. Moreover, the inhibition entry in [7], in experiment [8], in experiment [9] and in experiment [10] was “inactive” each time. In experiment [11], this molecule had a pEC50 of 6.53.
